Data set [1] can be described thus: Permeability by PAMPA. The class given is ADME. The note with it: read-out: permeability. In outline:
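PAMPA permeability measured at pH 6.5.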
Background: In PAMPA a lipid-coated filter parts donor from acceptor wells.

Data set [2] in a line: Tmax in mouse at 3 mg/kg, po. The data set is classed as ADME, organism-based. The arrangement: dose 3 mg/kg, route oral. The note with it: in vivo.
Data set [3] in a line: Volume of distribution at steady state in mouse at 1 mg/kg, iv. The data set is classed as ADME, organism-based. Also noted: dose 1 mg/kg, route intravenous. Conditions: in vivo, read-out: Vdss.
A short description of data set [4]: AUC (0 to infinity) in mouse at 1 mg/kg, iv. The class given is ADME, organism-based. Also noted: time infinity, dose 1 mg/kg, route intravenous. The note with it: plasma.
The nature of data set [5]: AUC (0 to infinity) in mouse at 3 mg/kg, po. Conditions: plasma. The class given is ADME, organism-based. The arrangement: time infinity, dose 3 mg/kg, route oral.
The nature of data set [6]: Apparent permeability across human Caco-2 cells. The data set is classed as ADME, cell-based. For orientation: Passage across Caco-2 layers is used to estimate intestinal permeability.
Data set [7] can be described thus: Bioavailability in mouse at 3 mg/kg, po. The note with it: in vivo.

From ChEMBL document CHEMBL1153499, “Synthesis, biological evaluation, and metabolic stability of acrylamide derivatives as novel CCR3 antagonists” (Bioorg Med Chem, 2009) come the findings set out here.

Bounds are passed on as bounds.

As to `O=C(NC1CC2CCC(C1)N2Cc1ccc2cc(F)ccc2c1)c1cc[n+]([O-])cc1C(=O)N1CCCCC1` (stereo not given), the Papp in data set [1] came out at 4.7 ×10⁻⁶ cm/s.

`O=C(C=C1CCN(C(=O)c2ccccc2O)CC1)N[C@@H]1CCN(Cc2ccc3cc(F)ccc3c2)C1`: the time to peak (Tmax) – broadly, the time from dosing to the highest level – in data set [2] was determined as 48 min. In addition, in data set [3], the Vd turned out to be 9.88 L/kg. Besides, the AUC(0-inf) (commonly the area under the concentration-time curve extrapolated to infinity) was found to be 190 ng·h/mL in data set [4] and 200 ng·h/mL in data set [5]. The Papp in data set [6] came to 4 ×10⁻⁶ cm/s. In addition, in data set [7], the bioavailability (as a rule, the share of a dose that reaches the circulation, judged against a reference dose that is usually intravenous) was determined as 35%.

Take `O=C(C=C1CCN(C(=O)c2ccccc2)CC1)N[C@@H]1CCN(Cc2ccc3cc(F)ccc3c2)C1`: the Papp in data set [1] worked out at 19.9 ×10⁻⁶ cm/s.

With `O=C(NC1CC2CCC(C1)N2Cc1ccc2cc(F)ccc2c1)c1ccccc1-c1ccccc1` (stereo not given), in data set [1], the Papp was over 30 ×10⁻⁶ cm/s.

`Cc1ccc(C(=O)N2CCC(=CC(=O)N[C@@H]3CCN(Cc4ccc5cc(F)ccc5c4)C3)CC2)c(O)c1`: the Papp in data set [1] amounted to 27.3 ×10⁻⁶ cm/s.
